Test results: ChEMBL document CHEMBL5104109, “The identification of highly efficacious functionalised tetrahydrocyclopenta[c]pyrroles as inhibitors of HBV viral replication through modulation of HBV capsid assembly” (RSC Med Chem, 2022)
Values after ≈ are worked out from the molar mass of the structure shown. Each block holds one compound with its values, some of them ahead of it.

What was measured:
[1] = system: Hepatitis B virus; experiment: Antiviral activity against HBV infected in NOD.CB17-Prkdc-scid/J hydrodynamic injection mouse model expressing HBV genotype D assessed as log reduction in HBV DNA at 3 mg/kg,po QD for 7 days by qPCR method relative to control; assay type: functional; details: time 7 day
In short: (§1)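 Six-week-old female NOD.CB17-Prkdcscid/J mice received an HBV plasmid by hydrodynamic tail-vein injection (1.6 mL within 5 s). Seven days after injection (day 0), oral gavage dosing began at 3, 10 or 30 mg/kg once or twice daily; controls received vehicle by gavage. Serum was taken on day 0 (predose) and day 7, and HBV DNA was measured in total extracted nucleic acid by qPCR.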

[2] = Aqueous solubility of compound at pH 7.4; assay type: physicochemical; details: buffer
In short: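 A 10 mM DMSO stock was diluted into PBS pH 7.4 to 200 μM compound, 2% DMSO final, and shaken 18–24 h at 22 °C. Samples were filtered by centrifugation and the filtrate quantified by UPLC-UV/MS against a standard curve of 4–200 μM in DMSO.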

[3] = Cmax in CD-1 mouse at 10 mg/kg, po; assay type: ADME, organism-based; parameters: dose 10 mg/kg, route po; details: in vivo
In short: (§2)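 Female CD-1 mice were dosed 2.0 mg/kg IV or 10 mg/kg PO in 40% PEG400/5% EtOH/55% water. Serial blood was taken at 5 min (IV), 15 min (PO), 30 min, and 2, 4, 8, 12 and 24 h into K2EDTA, and plasma was prepared. Plasma levels were measured by LC-MS/MS against spiked plasma standards of 0.5–8000 ng/mL. Parameters came from non-compartmental analysis.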

[4] = system: Hepatitis B virus; experiment: Antiviral activity against HBV infected in NOD.CB17-Prkdc-scid/J hydrodynamic injection mouse model expressing HBV genotype D assessed as log reduction in HBV DNA at 10 mg/kg,po QD for 7 days by qPCR method relative to control; assay type: functional; details: time 7 day; in short: as §1
[5] = in vitro; details: CD-1, mouse, liver microsomes
[6] = Half life in CD-1 mouse at 10 mg/kg, po or 2 mg/kg, iv; assay type: ADME, organism-based; details: in vivo; in short: as §2
[7] = system: Hepatitis B virus; experiment: Antiviral activity against HBV infected in HepDE19 cells assessed as inhibition of HBV DNA; assay type: functional, organism-based
In short: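 HepDE19 cells (HepG2-derived, HBV genotype D ayw, Tet-off CMV) seeded at 50,000 cells/well with tetracycline 1 μg/mL overnight. Next day switched to tet-free medium for 4 h, then given compound from 10 μM in a ½-log 8-point series, in duplicate, 0.5% DMSO final. After 7 days at 37 °C, intracellular rcDNA was read by bDNA. EC50 from a 4-parameter fit vs DMSO wells; mean of ≥2 experiments.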

[8] = system: Hepatitis B virus; experiment: Antiviral activity against HBV infected in NOD.CB17-Prkdc-scid/J hydrodynamic injection mouse model expressing HBV genotype D assessed as log reduction in HBV DNA at 30 mg/kg,po QD for 7 days by qPCR method relative to control; assay type: functional; details: time 7 day; in short: as §1
[9] = in vitro; details: human, liver microsomes
[10] = AUC (0-infinity) in CD-1 mouse at 10 mg/kg, po; assay type: ADME, organism-based; parameters: time infinity, dose 10 mg/kg, route po; details: in vivo; in short: as §2
[11] = Cytotoxicity against human HepDE19 cells assessed as reduction in cell viability upto 25 uM; assay type: toxicity, cell-based; details: hepde19, 25 µM
In short: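 Run on HepDE19 replicate plates seeded at 5,000 cells/well after tetracycline removal. Cells were exposed to compound for 4 days at 37 °C, 5% CO2. Viability was read as intracellular ATP by CellTiter-Glo luminescence, expressed as % of DMSO controls. CC50 came from a 4-parameter curve fit, as the mean of ≥2 experiments.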

[12] = Metabolic stability in human liver microsomes assessed as half life at 0.3 uM and measured upto 1 hrs; assay type: ADME, Microsome
In short: (§3)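 Compound at 0.3 μM final was incubated with human or mouse liver microsomes at 0.5 mg/mL in 100 mM potassium phosphate pH 7.4 with 1 mM NADPH at 37 °C. T1/2 = ln(2)/k. CLint = (0.693/t1/2)/0.5 mg/mL microsomal protein.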

[13] = system: Hepatitis B virus; experiment: Antiviral activity against HBV infected in NOD.CB17-Prkdc-scid/J hydrodynamic injection mouse model expressing HBV genotype D assessed as log reduction in HBV DNA at 30 mg/kg,po BID for 7 days by qPCR method relative to control; assay type: functional; details: time 7 day; in short: as §1
[14] = Metabolic stability in CD-1 mouse liver microsomes assessed as half life at 0.3 uM and measured upto 1 hrs; assay type: ADME, Microsome; in short: as §3
[15] = Metabolic stability in human liver microsomes assessed as parent compound remaining at 0.3 uM and measured after 1 hrs; assay type: ADME, Microsome; details: read-out: Stability
[16] = system: Hepatitis B virus; experiment: Antiviral activity against HBV infected in NOD.CB17-Prkdc-scid/J hydrodynamic injection mouse model expressing HBV genotype D assessed as log reduction in HBV DNA at 3 mg/kg,po BID for 7 days by qPCR method relative to control; assay type: functional; details: time 7 day; in short: as §1
[17] = Metabolic stability in CD-1 mouse liver microsomes assessed as parent compound remaining at 0.3 uM and measured after 1 hrs; assay type: ADME, Microsome; details: read-out: Stability
[18] = system: Hepatitis B virus; experiment: Antiviral activity against HBV infected in NOD.CB17-Prkdc-scid/J hydrodynamic injection mouse model expressing HBV genotype D assessed as log reduction in HBV DNA at 10 mg/kg,po BID for 7 days by qPCR method relative to control; assay type: functional; details: time 7 day; in short: as §1
[19] = system: Hepatitis B virus; experiment: Antiviral activity against HBV infected in NOD.CB17-Prkdc-scid/J hydrodynamic injection mouse model expressing HBV genotype D assessed as log reduction in HBV DNA at 100 mg/kg,po QD for 7 days by qPCR method relative to control; assay type: functional; details: time 7 day

- solubility [2]: 10 µM (≈ 4.33 µg/mL)
- Cmax [3]: 4530 ng/mL
- microsomal CLint at 1 h, 0.3 µM [5]: 21.6 µL/min/mg
- half-life [6]: 5.8 h
- EC50 [7]: 0.057 µM
- microsomal CLint at 1 h, 0.3 µM [9]: 7.9 µL/min/mg
- AUC [10]: 60600 ng·h/mL
Compound: Cn1cc2c(c1C(=O)Nc1ccc(F)c(Cl)c1)CC[C@@H]2NC(=O)OCc1c[nH]nn1
- log(activity) [1]: 0.8
- log(activity) [4]: 1.5
- log(activity) [8]: 2

- solubility [2]: < 4 µM
- microsomal CLint at 1 h, 0.3 µM [5]: 31.4 µL/min/mg
- EC50 [7]: 0.012 µM
- microsomal CLint at 1 h, 0.3 µM [9]: 8.5 µL/min/mg
Compound: Cn1cnc(COC(=O)N[C@H]2CCc3c2c(Br)n(C)c3C(=O)Nc2ccc(F)c(Cl)c2)n1

- EC50 [7]: 0.11 µM
Compound: CCOC(=O)C1=C(CN2CCOCC2)NC(c2nccs2)=NC1c1ccc(F)cc1Br (stereo unspecified)

- half-life at 0.3 µM [12]: 4.27 h
- solubility [2]: 24 µM (≈ 10.7 µg/mL)
- Cmax [3]: 4270 ng/mL
- microsomal CLint at 1 h, 0.3 µM [5]: 12.2 µL/min/mg
- half-life [6]: 2.6 h
- half-life at 0.3 µM [14]: 1.9 h
- EC50 [7]: 0.052 µM
- remaining at 1 h, 0.3 µM [15]: 87%
- remaining at 1 h, 0.3 µM [17]: 81%
- microsomal CLint at 1 h, 0.3 µM [9]: 5.4 µL/min/mg
- AUC [10]: 46700 ng·h/mL
Compound: Cn1cnc(COC(=O)N[C@H]2CCc3c2cn(C)c3C(=O)Nc2ccc(F)c(Cl)c2)n1
- log(activity) [13]: 2.5
- Activity [11]: Non-Toxic
- log(activity) [16]: 0.8
- log(activity) [8]: 1.8
- log(activity) [18]: 1.9

- solubility [2]: 5 µM (≈ 2.41 µg/mL)
- microsomal CLint at 1 h, 0.3 µM [5]: 33.8 µL/min/mg
- EC50 [7]: 0.013 µM
- microsomal CLint at 1 h, 0.3 µM [9]: 8.8 µL/min/mg
Compound: Cn1cnc(COC(=O)N[C@H]2CCc3c2c(Cl)n(C)c3C(=O)Nc2ccc(F)c(Cl)c2)n1

- EC50 [7]: 0.25 µM
Compound: O=C(NCc1cnc(C(F)(F)F)s1)c1ccc2c(c1)NC(=O)c1ccccc1S2(=O)=O [VEBICORVIR]

- EC50 [7]: 0.045 µM
Compound: C[C@H](NS(=O)(=O)c1cc(C(=O)Nc2ccc(F)c(C#N)c2)n(C)c1)C(F)(F)F [BERSACAPAVIR]

- solubility [2]: 23 µM (≈ 9.96 µg/mL)
- Cmax [3]: 3860 ng/mL
- microsomal CLint at 1 h, 0.3 µM [5]: 12.3 µL/min/mg
- half-life [6]: 4.8 h
- EC50 [7]: 0.05 µM
- microsomal CLint at 1 h, 0.3 µM [9]: 4.1 µL/min/mg
- AUC [10]: 40700 ng·h/mL
Compound: Cn1cc2c(c1C(=O)Nc1ccc(F)c(Cl)c1)CC[C@@H]2NC(=O)OCc1nc[nH]n1
- log(activity) [4]: 0.6

- EC50 [7]: 0.05 µM
Compound: COC(=O)C1=C(CN2CCOC[C@H]2C(=O)O)NC(c2nccs2)=N[C@H]1c1ccc(F)cc1Br

The next lines start with the compound.

Compound: Cn1cnc(COC(=O)N[C@@H]2CCc3c2cn(C)c3C(=O)Nc2ccc(F)c(Cl)c2)n1
- Activity [11]: Non-Toxic
- EC50 [7]: 3.5 µM

Compound: Cn1cc(COC(=O)N[C@H]2CCc3c2cn(C)c3C(=O)Nc2ccc(F)c(Cl)c2)nn1
- solubility [2]: < 4 µM
- microsomal CLint at 1 h, 0.3 µM [5]: 38.4 µL/min/mg
- EC50 [7]: 0.052 µM
- microsomal CLint at 1 h, 0.3 µM [9]: 24.4 µL/min/mg

Compound: Cn1c(Cl)c2c(c1C(=O)Nc1ccc(F)c(Cl)c1)CC[C@@H]2NC(=O)OCc1c[nH]nn1
- solubility [2]: < 4 µM
- Cmax [3]: 2510 ng/mL
- microsomal CLint at 1 h, 0.3 µM [5]: 20.2 µL/min/mg
- half-life [6]: 3.5 h
- EC50 [7]: 0.014 µM
- microsomal CLint at 1 h, 0.3 µM [9]: 11.2 µL/min/mg
- AUC [10]: 30600 ng·h/mL

Compound: O=C(Nc1cc(F)c(F)c(F)c1)c1ccc(F)c(S(=O)(=O)N2CCC(O)CC2)c1
- EC50 [7]: 0.65 µM

Compound: Cc1c2c(c(C(=O)Nc3ccc(F)c(Cl)c3)n1C)CC[C@@H]2NC(=O)OCc1ncn(C)n1
- solubility [2]: 5 µM (≈ 2.3 µg/mL)
- microsomal CLint at 1 h, 0.3 µM [5]: 52.8 µL/min/mg
- EC50 [7]: 0.114 µM
- microsomal CLint at 1 h, 0.3 µM [9]: 12.7 µL/min/mg

Compound: Cn1cnc(COC(=O)N[C@H]2CCc3c(C(=O)Nc4ccc(F)c(Cl)c4)ccc(F)c32)n1
- log(activity) [19]: 1
- half-life at 0.3 µM [12]: 3.22 h
- log(activity) [13]: 2.1
- Cmax [3]: 1610 ng/mL
- microsomal CLint at 1 h, 0.3 µM [5]: 20.6 µL/min/mg
- half-life [6]: 2.5 h
- half-life at 0.3 µM [14]: 1.23 h
- EC50 [7]: 0.077 µM
- remaining at 1 h, 0.3 µM [15]: 83%
- remaining at 1 h, 0.3 µM [17]: 56%
- microsomal CLint at 1 h, 0.3 µM [9]: 6.2 µL/min/mg
- log(activity) [18]: 0.6
- AUC [10]: 9870 ng·h/mL

Compound: Cn1c(Cl)c2c(c1C(=O)Nc1ccc(F)c(Cl)c1)CC[C@@H]2NC(=O)OCc1nc[nH]n1
- solubility [2]: < 4 µM
- microsomal CLint at 1 h, 0.3 µM [5]: 29.7 µL/min/mg
- EC50 [7]: 0.011 µM
- microsomal CLint at 1 h, 0.3 µM [9]: 8.6 µL/min/mg
